Results of several laboratories.
Target: Mitogen-activated protein kinase kinase kinase 9 (MAP3K9, Homo sapiens, UniProt P80192)

| Structure (SMILES) | read-out | method | concentration | remaining binding [%] |
| --- | --- | --- | --- | --- |
| O=C(NCCCN1CCOCC1)c1ccc(Nc2nccc(-c3cc4ccccc4s3)n2)cc1 | binding | competition with immobilised ligand | 1 µM | 14 |
| N#Cc1ccc(Nc2ccc3[nH]c(=O)[nH]c3c2)c(Cl)c1 | cell-free assay | competition with immobilised ligand | 1 µM | 100 |
| N#Cc1ccccc1CSc1nnc2c(n1)[nH]c1ccccc12 | binding | competition with immobilised ligand | 10 µM | 98 |
| COc1cnc(Nc2cccc(S(N)(=O)=O)c2)nc1N1CCN(c2ccccc2)C(=O)C1 | binding | competition with immobilised ligand | 1 µM | 98 |
| COc1ccnn2ncc(-c3ccnc(N(C)C)n3)c12 | binding | – | 1 µM | 91 |
| O=C(c1ccc(Nc2ncc(Cl)c(-c3cc4ccccc4s3)n2)cc1)N1CCC(N2CCCC2)CC1 | binding | competition with immobilised ligand | 1 µM | 4.3 |
| N[C@H]1CCN(c2nccc(-c3cnn4ncccc34)n2)C1 | binding | – | 1 µM | 87 |
| C[C@H](NC(=O)c1cnc2n1[C@](C)(Cc1ccc(C#N)cc1)C(=O)N2c1cc(Cl)c(F)c(Cl)c1)C(=O)NC1(c2ccccn2)CC1 | cell-free assay | competition with immobilised ligand | 1 µM | 100 |
| Cc1cnn2ncc(-c3ccnc(N(C)C)n3)c2c1 | binding | – | 1 µM | 100 |
| C[C@@]1(Cc2ccc(C#N)cc2)C(=O)N(c2cc(Cl)cc(Cl)c2)c2ncc(C(=O)NC3(c4nc(C5CCC5)no4)CC3)n21 | cell-free assay | competition with immobilised ligand | 1 µM | 100 |
| CC(C)(C)c1ccc(-c2nc(CBr)nn2-c2cccc(O)c2)cc1 | cell-free assay | competition with immobilised ligand | 10 µM | 91 |
| Cc1cnc(Nc2ccc(C(=O)N3CCC(N4CCCC4)CC3)cc2)nc1-c1cc2ccccc2s1 | binding | competition with immobilised ligand | 1 µM | 3.3 |
| FC(F)(F)Oc1cccc(-c2cnc3ccc(-c4ccncc4)nn23)c1 | cell-free assay | competition with immobilised ligand | 5 µM | 77 |
| C[C@@H](c1ccc(-n2cnc3c(N)ncnc32)cc1)N1CCc2nn(C)c(Cc3ccccc3)c2C1=O | binding | competition with immobilised ligand | 0.1 µM | 95 |
| Cc1nccc(COC(=O)N2C[C@@H]3[C@@H](CNC(=O)c4ccc5[nH]nnc5c4)[C@@H]3C2)n1 | cell-free assay | competition with immobilised ligand | 1 µM | 89 |
| O=C(NCC1CCOCC1)c1n[nH]cc1NC(=O)c1c(F)cccc1F | binding | competition with immobilised ligand | 1 µM | 100 |
| CN([C@@H]1CCc2c(CC(=O)O)c3ccccc3n2C1)S(=O)(=O)c1ccc(F)cc1 | cell-free assay | competition with immobilised ligand | 1 µM | 100 |
| CN(C)c1nccc(-c2cnn3ncccc23)n1 | binding | – | 1 µM | 100 |
| CC(=O)C1=C(C)N(c2cccc(C(F)(F)F)c2)C(=O)N[C@@H]1c1ccc(C#N)nc1 | cell-free assay | competition with immobilised ligand | 1 µM | 94 |
| C[C@H]1CCN(c2nccc(-c3cnn4ncccc34)n2)C1 | binding | – | 1 µM | 100 |
| CN(C)c1ncnc(-c2ccc3nc(Nc4cc(CN5CCN(C(=O)CC(F)(F)F)CC5)ccn4)[nH]c3c2)c1Cl | cell-free assay | competition with immobilised ligand | 1 µM | 90 |
| c1cncc(-c2cccc(Nc3nccc(NC4CCCCC4)n3)c2)c1 | binding | competition with immobilised ligand | 10 µM | 19 |
| CN(C)C(=O)Cn1cc(-c2nc([C@@](C)(c3ccc(-c4cnc(N)nc4)cc3)C3CC3)no2)cn1 | cell-free assay | competition with immobilised ligand | 1 µM | 100 |
| F[C@@H]1CCN(c2nccc(-c3cnn4ncccc34)n2)C1 | binding | – | 1 µM | 78 |
| C[C@@H]1CN(c2ccc3ncc(-c4ccc5[nH]nc(C6CC6)c5c4)n3n2)C[C@H](C)O1 | binding | competition with immobilised ligand | 50 nM | 96 |
